13 compounds from ChEMBL document CHEMBL1122290, “N-(substituted-phenyl)-D-glycopyranosylamines and their O-acetyl derivatives as potential modifiers of the formation of glycosaminoglycans” (1983) can be followed below.

In the experiment the test system is B16. The experiment in a line: In vitro compound's ability to inhibit the replication of cultured B16 melanoma cells. The class given is functional. To be noted: Mus musculus, read-out: ID50 (the source's name). The method, boiled down:
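B16/F10 melanoma cells, kept as monolayers at 37 °C in Eagle's MEM with Hanks' salts plus 10% fetal calf serum, were seeded from exponential growth at 1.5 to 3 × 10⁵ cells per 25-cm² flask. Compound (0.1 μM–0.1 mM) was added at seeding. After 72 h, cells were trypsinized and counted electronically. ID50 was read graphically from at least two replicate experiments.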
Turning to `CC1O[C@@H](Nc2ccc(C(=O)O)cc2)[C@@H](O)C(O)[C@H]1O` (stereo partly drawn), the IC50 came out at 37 µM.
`CC(=O)OCC1O[C@@H](Nc2ccc(C(=O)O)cc2)[C@@H](OC(C)=O)C(OC(C)=O)[C@H]1OC(C)=O` (stereo partly drawn): the IC50 turned out to be 49 µM.
`CC(=O)OCC1O[C@@H](Nc2ccc(C(=O)O)cc2)[C@@H](OC(C)=O)C(OC(C)=O)[C@@H]1OC(C)=O` (stereo partly drawn): the IC50 came to 18 µM.
Regarding `O=C(O)c1ccc(N[C@@H]2O[C@H](CO)[C@@H](O)[C@H](O)[C@H]2O)cc1`, the IC50 was determined as 100 µM.
In the case of `O=C(O)c1ccc(N[C@@H]2OC(CO)[C@@H](O)C(O)[C@@H]2O)cc1` (stereo partly drawn), the IC50 came to 100 µM.
Regarding `O=C(O)c1ccc(N[C@@H]2O[C@H](CO)[C@H](O)[C@H](O)[C@H]2O)cc1`, the IC50 came out at 30 µM.
Regarding `CC(=O)OC(=O)c1ccc(N[C@@H]2OC[C@@H](OC(C)=O)C(OC(C)=O)[C@@H]2OC(C)=O)cc1` (stereo partly drawn), the IC50 amounted to 25 µM.
For `O=C(O)c1ccc(N[C@@H]2OC[C@@H](O)C(O)[C@H]2O)cc1` (stereo partly drawn), the IC50 worked out at 100 µM.
Take `CC(=O)OC1[C@@H](OC(C)=O)C(C)O[C@@H](Nc2ccc(C(=O)O)cc2)[C@H]1OC(C)=O` (stereo partly drawn): the IC50 was found to be 20 µM.
For `O=C(O)c1ccc(N[C@@H]2O[C@H](CO)[C@@H](O)[C@H](O)[C@@H]2O)cc1` the value was 39 µM.
`CC(=O)OC1[C@@H](OC(C)=O)CO[C@@H](Nc2ccc(C(=O)O)cc2)[C@@H]1OC(C)=O` (stereo partly drawn): the IC50 was found to be 4 µM.
Take `O=C(O)c1ccc(N[C@@H]2OC[C@@H](O)C(O)[C@@H]2O)cc1` (stereo partly drawn): the IC50 was 38 µM.
For `CC(=O)OCC1O[C@@H](Nc2ccc(C(=O)OC(C)=O)cc2)[C@H](OC(C)=O)C(OC(C)=O)[C@@H]1OC(C)=O` (stereo partly drawn), the IC50 amounted to 25 µM.
